Data from ChEMBL document CHEMBL1909615, “Design, synthesis and antibacterial activity of fluoroquinolones containing bulky arenesulfonyl fragment: 2D-QSAR and docking study” (2011).
In brackets after ≈: the same amount, converted by molar mass.

Assays:
Format in all cases: functional
Bacillus subtilis = assay: Antibacterial activity against Bacillus subtilis ATCC 10400 after 18 hrs by EUCAST broth dilution method; conditions: for MIC: Bacillus subtilis, ATCC 10400, 18 h
Staphylococcus aureus = assay: Antibacterial activity against Staphylococcus aureus ATCC 29213 after 18 hrs by EUCAST broth dilution method; conditions: for MIC: Staphylococcus aureus, ATCC 29213, 18 h
How it was run: (§1)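 Broth microdilution in Mueller-Hinton broth per CLSI. Compounds dissolved in DMSO at 5120 µg/mL, diluted tenfold in MHB to 512 µg/mL, then twofold serially across 12 wells down to 0.25 µg/mL. Strains grown in tryptone soy broth; 5 µL inoculum (10^4-10^5 CFU/mL) added per well. Incubated 35 °C, 18 h. MIC read manually as the lowest concentration preventing visible growth.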

Escherichia coli = assay: Antibacterial activity against Escherichia coli ATCC 25922 after 18 hrs by EUCAST broth dilution method; conditions: ATCC 25922, 18 h; how it was run: as §1
Pseudomonas aeruginosa = assay: Antibacterial activity against Pseudomonas aeruginosa ATCC 27853 after 18 hrs by EUCAST broth dilution method; conditions: for MIC: Pseudomonas aeruginosa, ATCC 27853, 18 h; how it was run: as §1

Compound	log(1/MIC), MIC in mM (Bacillus subtilis)	MIC (Bacillus subtilis) [µM]	log(1/MIC), MIC in mM (Staphylococcus aureus)	MIC (Staphylococcus aureus) [µM]	MIC (Escherichia coli) [µM]	log(1/MIC), MIC in mM (Pseudomonas aeruginosa)	MIC (Pseudomonas aeruginosa) [µM]
CCn1cc(C(=O)O)c(=O)c2cc(F)c(N3CCN(S(=O)(=O)c4ccc5ccccc5c4)CC3)cc21	3.01	0.981 (≈ 0.5 µg/mL)	2.71	1.96 (≈ 0.999 µg/mL)	251 (≈ 128 µg/mL)	0.9	126 (≈ 64.2 µg/mL)
O=C(O)c1cn(C2CC2)c2cc(N3CCN(S(=O)(=O)c4ccc5ccccc5c4)CC3)c(F)cc2c1=O	2.72	1.92 (≈ 1 µg/mL)	2.72	1.92 (≈ 1 µg/mL)	123 (≈ 64.2 µg/mL)	0.61	245 (≈ 128 µg/mL)
CCn1cc(C(=O)O)c(=O)c2cc(F)c(N3CCN(S(=O)(=O)c4cccc5ccccc45)CC3)cc21	3.01	0.981 (≈ 0.5 µg/mL)	2.71	1.96 (≈ 0.999 µg/mL)	251 (≈ 128 µg/mL)	0.6	251 (≈ 128 µg/mL)
O=C(O)c1cn(C2CC2)c2cc(N3CCN(S(=O)(=O)c4cccc5ccccc45)CC3)c(F)cc2c1=O	3.32	0.479 (≈ 0.25 µg/mL)	2.72	1.92 (≈ 1 µg/mL)	61.3 (≈ 32 µg/mL)	0.91	123 (≈ 64.2 µg/mL)
CCn1cc(C(=O)O)c(=O)c2cc(F)c(N3CCN(S(=O)(=O)c4ccc(OC)cc4OC)CC3)cc21	3.32	0.481 (≈ 0.25 µg/mL)	3.32	0.481 (≈ 0.25 µg/mL)	≤ 0.481	2.14	3.85 (≈ 2 µg/mL)
COc1ccc(S(=O)(=O)N2CCN(c3cc4c(cc3F)c(=O)c(C(=O)O)cn4C3CC3)CC2)c(OC)c1	3.33	≤ 0.47	3.33	≤ 0.47	≤ 0.47	3.33	0.47 (≈ 0.25 µg/mL)
CCn1cc(C(=O)O)c(=O)c2cc(F)c(N3CCN(S(=O)(=O)c4ccc(OC)c(OC)c4)CC3)cc21	3.02	0.962 (≈ 0.5 µg/mL)	3.02	0.962 (≈ 0.5 µg/mL)	≤ 0.481	2.14	3.85 (≈ 2 µg/mL)
COc1ccc(S(=O)(=O)N2CCN(c3cc4c(cc3F)c(=O)c(C(=O)O)cn4C3CC3)CC2)cc1OC	3.33	0.47 (≈ 0.25 µg/mL)	3.33	≤ 0.47	≤ 0.47	2.42	3.76 (≈ 2 µg/mL)
CCn1cc(C(=O)O)c(=O)c2cc(F)c(N3CCN(S(=O)(=O)c4ccc(F)cc4F)CC3)cc21	2.39	4.04 (≈ 2 µg/mL)	2.09	8.07 (≈ 4 µg/mL)	8.07 (≈ 4 µg/mL)	0.89	129 (≈ 63.9 µg/mL)
O=C(O)c1cn(C2CC2)c2cc(N3CCN(S(=O)(=O)c4ccc(F)cc4F)CC3)c(F)cc2c1=O	3.31	0.493 (≈ 0.25 µg/mL)	2.41	3.94 (≈ 2 µg/mL)	7.88 (≈ 4 µg/mL)	1.2	63 (≈ 32 µg/mL)
CCn1cc(C(=O)O)c(=O)c2cc(F)c(N3CCN(S(=O)(=O)c4ccc(Cl)cc4Cl)CC3)cc21	3.33	0.473 (≈ 0.25 µg/mL)	3.33	≤ 0.473	≤ 0.473	2.86	1.39 (≈ 0.734 µg/mL)
O=C(O)c1cn(C2CC2)c2cc(N3CCN(S(=O)(=O)c4ccc(Cl)cc4Cl)CC3)c(F)cc2c1=O	3.33	≤ 0.463	3.33	≤ 0.463	≤ 0.463	2.73	1.85 (≈ 1 µg/mL)
CCn1cc(C(=O)O)c(=O)c2cc(F)c(N3CCN(S(=O)(=O)c4ccc(Cl)c(Cl)c4)CC3)cc21	3.33	≤ 0.473	3.33	≤ 0.473	≤ 0.473	2.72	1.89 (≈ 0.999 µg/mL)
O=C(O)c1cn(C2CC2)c2cc(N3CCN(S(=O)(=O)c4ccc(Cl)c(Cl)c4)CC3)c(F)cc2c1=O	3.33	≤ 0.463	3.33	≤ 0.463	≤ 0.463	2.73	1.85 (≈ 1 µg/mL)
CCn1cc(C(=O)O)c(=O)c2cc(F)c(N3CCN(S(=O)(=O)c4c(Cl)cc(Cl)cc4Cl)CC3)cc21	3.35	0.444 (≈ 0.25 µg/mL)	2.75	1.78 (≈ 1 µg/mL)	≥ 455	0.34	≥ 455
O=C(O)c1cn(C2CC2)c2cc(N3CCN(S(=O)(=O)c4c(Cl)cc(Cl)cc4Cl)CC3)c(F)cc2c1=O	3.36	0.435 (≈ 0.25 µg/mL)	2.76	1.74 (≈ 1 µg/mL)	111 (≈ 63.8 µg/mL)	0.95	111 (≈ 63.8 µg/mL)
CCn1cc(C(=O)O)c(=O)c2cc(F)c(N3CCN(S(=O)(=O)c4c(C)cc(C)cc4C)CC3)cc21	2.09	7.98 (≈ 4 µg/mL)	2.09	7.98 (≈ 4 µg/mL)	32 (≈ 16.1 µg/mL)	1.19	64 (≈ 32.1 µg/mL)
Cc1cc(C)c(S(=O)(=O)N2CCN(c3cc4c(cc3F)c(=O)c(C(=O)O)cn4C3CC3)CC2)c(C)c1	1.51	31 (≈ 15.9 µg/mL)	1.21	62 (≈ 31.8 µg/mL)	62 (≈ 31.8 µg/mL)	0.9	125 (≈ 64.2 µg/mL)
CCn1cc(C(=O)O)c(=O)c2cc(F)c(N3CCN(S(=O)(=O)c4c(C(C)C)cc(C(C)C)cc4C(C)C)CC3)cc21	1.26	55 (≈ 32.2 µg/mL)	1.26	55 (≈ 32.2 µg/mL)	55 (≈ 32.2 µg/mL)	0.96	109 (≈ 63.8 µg/mL)
CC(C)c1cc(C(C)C)c(S(=O)(=O)N2CCN(c3cc4c(cc3F)c(=O)c(C(=O)O)cn4C3CC3)CC2)c(C(C)C)c1	0.97	107 (≈ 64 µg/mL)	0.67	214 (≈ 128 µg/mL)	3.35 (≈ 2 µg/mL)	0.37	≥ 428
CCn1cc(C(=O)O)c(=O)c2cc(F)c(N3CCN(S(=O)(=O)c4c(C)c(C)c(C)c(C)c4C)CC3)cc21	0.62	242 (≈ 128 µg/mL)	0.62	242 (≈ 128 µg/mL)	242 (≈ 128 µg/mL)	0.62	242 (≈ 128 µg/mL)
Cc1c(C)c(C)c(S(=O)(=O)N2CCN(c3cc4c(cc3F)c(=O)c(C(=O)O)cn4C3CC3)CC2)c(C)c1C	0.63	236 (≈ 128 µg/mL)	0.33	≥ 473	≥ 473	0.33	≥ 473
O=C(O)c1cn(C2CC2)c2cc(N3CCNCC3)c(F)cc2c1=O [CIPROFLOXACIN]	3.12	≤ 0.758	3.12	≤ 0.758	≤ 0.758	3.12	0.758 (≈ 0.251 µg/mL)
